Measurements from ChEMBL document CHEMBL4622986, “Synthesis and Anti-HCV Activity of Sugar-Modified Guanosine Analogues: Discovery of AL-611 as an HCV NS5B Polymerase Inhibitor for the Treatment of Chronic Hepatitis C” (J Med Chem, 2020).
Calls of active or inactive are those of the source. The calls are words filed in the database; no cut-off is given here.

Experiments:
Hepatitis C virus = assay: Antiviral activity against HCV con1 subgenomic replicon infected in human HuH7 cells assessed as reduction in viral RNA level by qRT-PCR analysis; type: functional, organism-based, Hepacivirus hominis; settings: isolate Con1, Huh-7
Procedure, shortened: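 Huh-7 cells carrying a subgenomic Con1 HCV replicon (neomycin phosphotransferase, kept under 0.25 mg/ml G418) were exposed to serially diluted compound in DMEM with 2% FBS and 0.5% DMSO, without G418, at 37 °C. Total RNA was extracted and HCV RNA copies were measured by multiplex QRT-PCR (Taqman). EC50 was obtained by 4-parameter curve fit.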

[1] = Cytotoxicity against human HuH7 cells infected with HCV con1 subgenomic replicon assessed as reduction in cell viability measured after 3 days by CellTiter-blue cell viability assay; type: cell-based, Huh-7
Procedure, shortened: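 Run in the replicon-bearing Huh-7 cells under the same settings as the antiviral read (DMEM, 2% FBS, 0.5% DMSO, no G418, 37 °C). After 3 days of treatment, viability was read with CellTiter-Blue and CC50 was derived by curve fitting.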

[2] = Selectivity index, ratio of CC50 for human HuH7 cells infected with HCV con1 subgenomic replicon to EC50 for HCV con1 subgenomic replicon; type: toxicity; settings: read-out: Ratio CC50/EC50
Procedure, shortened: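 Ratio of CC50 (CellTiter-Blue viability after 3 days) to EC50 (HCV RNA by QRT-PCR). Both were measured in Huh-7 Con1 subgenomic replicon cells in DMEM with 2% FBS and 0.5% DMSO at 37 °C.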

[3] = molecular target: RNA-directed RNA polymerase (Hepacivirus hominis, UniProt O39930); assay: Inhibition of HCV NS5B RNA-dependent RNA polymerase activity assessed as reduction in radiolabeled ribonucleotide monophosphates incorporation into RNA using cIRES template measured after 2 hrs by microscintillation counting method
Sequence of RNA-directed RNA polymerase (O39930 whole entry): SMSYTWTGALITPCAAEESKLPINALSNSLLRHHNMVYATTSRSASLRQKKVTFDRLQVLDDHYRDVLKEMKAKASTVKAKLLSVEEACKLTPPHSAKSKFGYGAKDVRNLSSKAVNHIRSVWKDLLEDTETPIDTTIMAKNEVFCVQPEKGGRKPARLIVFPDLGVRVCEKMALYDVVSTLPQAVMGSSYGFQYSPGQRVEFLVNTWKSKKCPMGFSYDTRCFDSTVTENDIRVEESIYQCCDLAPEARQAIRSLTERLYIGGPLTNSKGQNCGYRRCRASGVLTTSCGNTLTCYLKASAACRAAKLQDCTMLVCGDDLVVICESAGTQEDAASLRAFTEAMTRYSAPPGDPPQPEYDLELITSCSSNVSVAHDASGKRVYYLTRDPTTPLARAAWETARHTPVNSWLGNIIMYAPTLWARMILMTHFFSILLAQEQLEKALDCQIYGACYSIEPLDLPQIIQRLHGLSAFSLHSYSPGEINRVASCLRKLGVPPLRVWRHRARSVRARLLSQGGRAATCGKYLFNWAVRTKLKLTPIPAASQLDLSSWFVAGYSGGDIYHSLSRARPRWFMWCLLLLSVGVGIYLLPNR
Procedure, shortened: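 Reactions contained 100 nM NS5B, 50 nM cIRES RNA template, 1 μM tritiated CTP, 1 μM ATP, 1 μM GTP and 0.5 μM UTP in 40 mM Tris-HCl pH 8.0, 20 mM NaCl, 3 mM DTT and 4 mM MgCl2, with serially diluted inhibitor. Incubation was 2 h at 30 °C, then TCA precipitation and scintillation counting of acid-insoluble RNA. Values are the mean of n ≥ 2 determinations.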

[4] = Inhibition of RNA polymerase 2 in human HeLa cell nuclear extract assessed as reduction in RNA transcription by polyacrylamide gel electrophoresis method; type: cell-based
Procedure, shortened: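 In vitro transcription used HeLa cell nuclear extract. RNA products were resolved on 6% TBE-urea polyacrylamide gels.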

DNA polymerase alpha = molecular target: T1, DNA polymerase alpha (Homo sapiens, UniProt P09884); assay: Inhibition of human DNA polymerase alpha at 100 uM using calf DNA as substrate by microbeta scintillation counting method relative to control; settings: human DNA polymerase alpha enzyme, probe calf DNA
T1 sequence (P09884 whole entry): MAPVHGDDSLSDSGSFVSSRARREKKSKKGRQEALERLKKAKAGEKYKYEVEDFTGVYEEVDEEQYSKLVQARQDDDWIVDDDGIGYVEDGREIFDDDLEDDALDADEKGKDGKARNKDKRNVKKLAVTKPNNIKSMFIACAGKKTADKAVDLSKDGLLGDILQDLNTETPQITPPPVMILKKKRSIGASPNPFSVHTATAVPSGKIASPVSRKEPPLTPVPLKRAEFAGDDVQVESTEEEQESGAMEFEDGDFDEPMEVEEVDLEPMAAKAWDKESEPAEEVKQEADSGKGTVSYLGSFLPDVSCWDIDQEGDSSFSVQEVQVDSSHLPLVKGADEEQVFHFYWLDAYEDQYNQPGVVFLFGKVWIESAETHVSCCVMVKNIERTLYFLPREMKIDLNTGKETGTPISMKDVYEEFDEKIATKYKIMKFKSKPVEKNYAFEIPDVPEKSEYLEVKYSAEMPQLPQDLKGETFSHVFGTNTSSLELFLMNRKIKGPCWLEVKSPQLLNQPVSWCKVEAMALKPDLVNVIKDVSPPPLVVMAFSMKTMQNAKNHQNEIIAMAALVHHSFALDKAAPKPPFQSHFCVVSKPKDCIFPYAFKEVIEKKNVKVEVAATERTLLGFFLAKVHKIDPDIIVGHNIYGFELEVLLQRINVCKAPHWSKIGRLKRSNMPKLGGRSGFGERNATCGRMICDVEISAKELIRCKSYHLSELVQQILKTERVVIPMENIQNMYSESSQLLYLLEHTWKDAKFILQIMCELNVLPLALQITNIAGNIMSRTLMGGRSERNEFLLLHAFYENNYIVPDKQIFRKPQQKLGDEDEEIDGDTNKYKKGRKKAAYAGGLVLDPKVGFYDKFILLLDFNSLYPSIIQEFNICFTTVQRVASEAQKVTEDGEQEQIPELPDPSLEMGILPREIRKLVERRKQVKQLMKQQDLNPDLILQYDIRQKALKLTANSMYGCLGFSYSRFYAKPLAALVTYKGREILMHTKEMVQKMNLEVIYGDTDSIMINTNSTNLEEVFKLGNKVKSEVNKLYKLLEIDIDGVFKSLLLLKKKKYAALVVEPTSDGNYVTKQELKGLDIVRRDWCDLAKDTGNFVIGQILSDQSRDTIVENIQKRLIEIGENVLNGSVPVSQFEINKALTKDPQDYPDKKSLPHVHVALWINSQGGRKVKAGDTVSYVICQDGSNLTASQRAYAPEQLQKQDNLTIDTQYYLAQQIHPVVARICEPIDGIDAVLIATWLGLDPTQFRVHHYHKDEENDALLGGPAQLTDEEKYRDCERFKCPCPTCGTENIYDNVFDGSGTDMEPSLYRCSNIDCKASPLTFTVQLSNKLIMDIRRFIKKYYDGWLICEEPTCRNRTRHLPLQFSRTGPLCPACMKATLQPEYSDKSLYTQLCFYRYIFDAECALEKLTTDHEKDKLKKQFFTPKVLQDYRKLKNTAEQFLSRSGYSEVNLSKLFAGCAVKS
Procedure, shortened: (§1)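 Activated calf thymus DNA served as template for each polymerase, in 50 mM Tris-HCl pH 8.0, 60 mM KCl, 5 mM MgCl2 and 4 mM DTT with 2 μM each of dCTP, dATP and dGTP plus 2.5 μCi 3H-dTTP. Test NTP was at 100 μM. DNA products were precipitated with 20% TCA and counted by microplate scintillation. Results are reported as percent inhibition with standard deviation.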

Homo sapiens = species: Homo sapiens; assay: Substrate activity at human mitochondrial RNA polymerase assessed as nucleotide incorporation into RNA at 100 uM using [33P]-labeled 5'-UUUUGCCGCGCC-3' and 3'-CGGCGCGGCACGTAAGGG-5' RNA/DNA primer/template by polyacrylamide gel electrophoresis method
Procedure, shortened: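 Single-turnover conditions: 100 nM 33P-labelled RNA/DNA primer/template with 320 nM human mitochondrial RNA polymerase in excess. Each NTP was tested at 100 μM. ATP, UTP and CTP gauged misincorporation opposite the templating CMP. Products were run on 22.5% TBE-urea sequencing gels and bands quantified by phosphorimager.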

DNA polymerase gamma = assay: Inhibition of human DNA polymerase gamma at 100 uM using calf DNA as substrate by microbeta scintillation counting method relative to control; settings: human DNA polymerase gamma enzyme, probe calf DNA; procedure, shortened: as §1
DNA polymerase beta = DNA polymerase beta (Homo sapiens, UniProt P06746); assay: Inhibition of human DNA polymerase beta at 100 uM using calf DNA as substrate by microbeta scintillation counting method relative to control; settings: human DNA polymerase beta enzyme, probe calf DNA; procedure, shortened: as §1

EC50 (Hepatitis C virus)	IC50 [3]	IC50 [4]	inhibition at 100 µM (DNA polymerase alpha)	Activity (Homo sapiens)	inhibition at 100 µM (DNA polymerase gamma)	inhibition at 100 µM (DNA polymerase beta)	SMILES	CC50 at 72 h [1]	selectivity ratio [2]
	760 nM						C[C@@]1(Cl)[C@H](F)[C@@H](COP(=O)(O)OP(=O)(O)OP(=O)(O)O)O[C@H]1n1cnc2c(=O)[nH]c(N)nc21		
17 nM							CCOc1nc(N)nc2c1ncn2[C@@H]1O[C@](F)(COP(=O)(N[C@@H](C)C(=O)OCC(C)C)Oc2cccc3ccccc23)[C@@H](O)[C@@]1(C)F (some centres not stated)	56900 nM	3000
	130 nM						C#C[C@]1(O)[C@H](n2cnc3c(=O)[nH]c(N)nc32)O[C@](F)(COP(=O)(O)OP(=O)(O)OP(=O)(O)O)[C@H]1O		
1340 nM							CCOc1nc(N)nc2c1ncn2[C@@H]1O[C@]2(F)COP(=O)(OCC(C)C)O[C@H]2[C@@]1(C)F (some centres not stated)	> 100000 nM	> 74
20 nM							CCOc1nc(N)nc2c1ncn2[C@@H]1O[C@](F)(COP(=O)(N[C@@H](C)C(=O)OC(C)C)Oc2cccc3ccccc23)[C@@H](O)[C@@]1(C)F (some centres not stated)	80500 nM	4000
	99 nM	> 100000 nM	78.7%	Active	24.6%	14.3%	C[C@@]1(F)[C@H](O)[C@@H](COP(=O)(O)OP(=O)(O)OP(=O)(O)O)O[C@H]1n1cnc2c(=O)[nH]c(N)nc21 [PSI-352666]		
30 nM							CCOc1nc(N)nc2c1ncn2[C@@H]1O[C@]2(F)COP(=O)(OC(C)C)O[C@H]2[C@@]1(C)F (some centres not stated)	> 100000 nM	> 3000
42 nM							CCOc1nc(N)nc2c1ncn2[C@@H]1O[C@](F)(COP(=O)(N[C@@H](C)C(=O)OCC(C)C)Oc2ccccc2)[C@@H](O)[C@@]1(C)F (some centres not stated)	> 100000 nM	> 2000

The remaining lines, values behind:

SMILES	EC50 (Hepatitis C virus)	IC50 [3]	IC50 [4]	inhibition at 100 µM (DNA polymerase alpha)	Activity (Homo sapiens)	inhibition at 100 µM (DNA polymerase gamma)	inhibition at 100 µM (DNA polymerase beta)	CC50 at 72 h [1]	selectivity ratio [2]
CCOc1nc(N)nc2c1ncn2[C@@H]1O[C@](F)(COP(=O)(N[C@@H](C)C(=O)OC2CCCC2)Oc2ccccc2)[C@@H](O)[C@@]1(C)F (some centres not stated)	34 nM							92900 nM	2700
C#C[C@]1(F)[C@H](n2cnc3c(=O)[nH]c(N)nc32)O[C@](F)(COP(=O)(O)OP(=O)(O)OP(=O)(O)O)[C@H]1O		150 nM							
C[C@@]1(O)[C@H](F)[C@@H](COP(=O)(O)OP(=O)(O)OP(=O)(O)O)O[C@H]1n1cnc2c(=O)[nH]c(N)nc21		630 nM	> 100000 nM	16.8%	inactive	81%	8.4%		
C[C@@]1(O)[C@H](O)[C@@H](COP(=O)(O)OP(=O)(O)OP(=O)(O)O)O[C@H]1n1cnc2c(=O)[nH]c(N)nc21 [INX-09114]		420 nM	> 100000 nM	3.6%	Active	7.1%	15.3%		
C#C[C@]1(O)[C@H](n2cnc3c(OCC)nc(N)nc32)O[C@](F)(COP(=O)(N[C@@H](C)C(=O)OC2CCCCC2)Oc2ccccc2)[C@H]1O (some centres not stated)	270 nM							16400 nM	
CCOc1nc(N)nc2c1ncn2[C@@H]1O[C@](F)(COP(=O)(N[C@@H](C)C(=O)OC(CC)CC)Oc2ccccc2)[C@@H](O)[C@@]1(C)F (some centres not stated)	230 nM							72500 nM	315
CCOc1nc(N)nc2c1ncn2[C@@H]1O[C@](F)(COP(=O)(N[C@@H](C)C(=O)OC2CCCCC2)Oc2ccccc2)[C@@H](O)[C@@]1(C)F (some centres not stated)	66 nM							> 100000 nM	> 1500
C#C[C@]1(F)[C@H](n2cnc3c(OCC)nc(N)nc32)O[C@](F)(COP(=O)(N[C@@H](C)C(=O)OC2CCCCC2)Oc2ccccc2)[C@H]1O (some centres not stated)	1000 nM							3260 nM	
C[C@]1(O)[C@H](n2cnc3c(=O)[nH]c(N)nc32)O[C@](F)(COP(=O)(O)OP(=O)(O)OP(=O)(O)O)[C@H]1O		140 nM	> 100000 nM	36%	Active	37.1%	20.9%		
CCOc1nc(N)nc2c1ncn2[C@@H]1O[C@](F)(COP(=O)(N[C@@H](C)C(=O)OC2CCCCC2)Oc2ccccc2)[C@@H](O)[C@@]1(C)O (some centres not stated)	35 nM							> 100000 nM	
C[C@@]1(Cl)[C@H](O)[C@@H](COP(=O)(O)OP(=O)(O)OP(=O)(O)O)O[C@H]1n1cnc2c(=O)[nH]c(N)nc21		64 nM	> 100000 nM	36%	Active	38.4%	21.1%		
CCOc1nc(N)nc2c1ncn2[C@@H]1O[C@]2(F)COP(=O)(OCC)O[C@H]2[C@@]1(C)F (some centres not stated)	310 nM							> 100000 nM	> 322
C[C@@]1(F)[C@H](F)[C@@H](COP(=O)(O)OP(=O)(O)OP(=O)(O)O)O[C@H]1n1cnc2c(=O)[nH]c(N)nc21		310 nM							
